Measured values pooled from the literature.
Compare with care: the assays were run in different laboratories.
Target: Phosphorylase b kinase gamma catalytic chain, liver/testis isoform (PHKG2, Homo sapiens, UniProt P15735)
One construct used (P15735 1-406): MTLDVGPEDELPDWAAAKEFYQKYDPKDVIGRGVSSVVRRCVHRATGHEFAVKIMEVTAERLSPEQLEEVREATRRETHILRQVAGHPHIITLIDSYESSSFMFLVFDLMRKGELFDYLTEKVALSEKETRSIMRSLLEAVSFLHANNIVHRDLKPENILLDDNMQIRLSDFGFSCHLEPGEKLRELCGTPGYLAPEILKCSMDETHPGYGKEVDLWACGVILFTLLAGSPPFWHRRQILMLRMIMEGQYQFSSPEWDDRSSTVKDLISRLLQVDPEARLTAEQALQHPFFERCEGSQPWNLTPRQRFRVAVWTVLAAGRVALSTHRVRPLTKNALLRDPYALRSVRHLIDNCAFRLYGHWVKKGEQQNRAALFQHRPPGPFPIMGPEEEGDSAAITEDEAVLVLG

Compound | read-out | mode | technique | tested at | endpoint | result
CC(C)(O)[C@H]1CC[C@H](Nc2ccc3ncc(-c4cccc(C(F)(F)F)c4)n3n2)CC1 | enzyme activity | inhibitor | – | 1 µM | remaining activity | 99.4%
CCc1ccccc1C(=O)Nc1n[nH]c2c(C)c(F)c(C3C(C#N)=C(C)N(C)C(C)=C3C#N)cc12 | cell-free assay | – | competition with immobilised ligand | 1 µM | remaining binding | 81%
N#CCCc1ccc2c(c1)-c1[nH]c3ccc([N+](=O)[O-])cc3c1CC(=O)N2 | cell-free assay | – | – | 0.5 µM | remaining signal | 99.1%
COCCOc1nc(-c2ccc(Cl)nc2)nc2c1CN(C(=O)c1ncn3ccccc13)CC2 | cell-free assay | – | competition with immobilised ligand | 0.1 µM | remaining binding | 100%
COc1cccc2c(NCc3ccccc3)nc(-n3c(N)nc4ccccc43)nc12 | target engagement in cells | inhibitor | chemoproteomics | 20 mM | inhibition | 4.6%
CCCCN(CCCC)C(=O)CN1C[C@@H](c2cc(OC)c3c(c2)OCO3)[C@H](C(=O)O)[C@H]1CC(C)(C)CCC | cell-free assay | – | competition with immobilised ligand | 1 µM | remaining binding | 100%
O=C(Nc1cnn(-c2csc(C(=O)NC3COC3)c2)c1)Nc1ccccc1Cl | enzyme activity | inhibitor | – | 5 µM | remaining activity | 101%
Clc1ccc(Nc2nnc(Cc3ccncc3)c3ccccc23)cc1 | cell-free assay | – | – | 0.5 µM | remaining signal | 91.8%
Cc1cc(NC(=O)c2cccc3cc(-c4cccc5[nH]nc(N)c45)ccc23)ccc1F | enzyme activity | inhibitor | – | 0.1 µM | activity vs control | 87%
CC(C)(C)c1nc(-c2cccc(NS(=O)(=O)c3c(F)cccc3F)c2F)c(-c2ccnc(N)n2)s1 | enzyme activity | inhibitor | radiometric | 1 µM | remaining activity | 88%
Nc1ncnc2occ(-c3ccc(NC(=O)Nc4cc(C(F)(F)F)ccc4F)cc3)c12 | cell-free assay | inhibitor | – | 20 µM | remaining signal | 53%
COc1cc2ncnc(Nc3ccc(Oc4ccccc4)cc3C)c2cc1OC | enzyme activity | inhibitor | – | 1 µM | inhibition | 0%
CC(C)CC(=O)N1CCc2nc(-c3ccc(Br)cc3)nc(N(C)Cc3ccccc3)c2C1 | cell-free assay | – | competition with immobilised ligand | 0.1 µM | remaining binding | 100%
CS(=O)(=O)CCNCc1ccc(-c2ccc3ncnc(Nc4ccc(OCc5cccc(F)c5)c(Cl)c4)c3c2)o1 | cell-free assay | – | – | 0.5 µM | remaining signal | 99.5%
O=C(Nc1cccnn1)N1CCC(=Cc2cccc(Oc3ccc(C(F)(F)F)cn3)c2)CC1 | cell-free assay | – | competition with immobilised ligand | 1 µM | remaining binding | 88%
CNC(=O)c1cc(Oc2ccc(NC(=O)Nc3ccc(Cl)c(C(F)(F)F)c3)cc2)ccn1 | cell-free assay | – | – | 0.5 µM | remaining signal | 91.3%
NS(=O)(=O)c1cc(NC(=O)C2(c3ccccc3Cl)CC2)ccc1Oc1cccc(Cl)c1 | cell-free assay | – | competition with immobilised ligand | 1 µM | remaining binding | 100%
Cc1ccc(Nc2nccc(N(C)c3ccc4c(C)n(C)nc4c3)n2)cc1S(N)(=O)=O | enzyme activity | inhibitor | – | 10 µM | inhibition | -2%
